Source: ChEMBL document CHEMBL4340510, “Design, synthesis, and biological evaluation of truncated deguelin derivatives as Hsp90 inhibitors” (Eur J Med Chem, 2019)
pIC50: −log10 of the molar value. Activity calls are given as the source filed them. The calls are words filed in the database; no cut-off is given here.

Key:
MCF7 [1] = test: Cell cycle arrest in human MCF7 cells assessed as accumulation at G1 phase at 0.5 uM after 48 hrs by propidium iodide staining-based flow cytometry (reference value: 60.61%); assay type: functional
In short: (§1)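 5×10^4 cells are seeded, incubated overnight, then treated 48 h. Cells are washed in cold PBS and fixed in 70% ethanol at −20 °C for 12 h. They are then stained with 100 µg/mL RNase plus 50 µg/mL PI in PBS, 37 °C for 30 min. DNA content is measured by flow cytometry.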

NCI-H1299 [2] = test: Antiproliferative activity against human NCI-H1299 cells assessed as inhibition of cell growth at 1 uM after 72 hrs by MTT assay relative to control; assay type: functional; conditions: NCI-H1299, 72 h, read-out: GI
In short: (§2)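 Cells in RPMI 1640 are seeded at 4,000 cells/well and held 24 h at 37 °C, 5% CO2. Medium is replaced with compound-containing medium (DMSO ≤0.25%) for 72 h at 37 °C. MTT read-out by absorbance at 570 nm. Quadruplicate wells, repeated three times; values are means of three independent experiments.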

[3] = target: T1, Heat shock protein HSP90 (Homo sapiens) (UniProt P07900+P08238); test: Inhibition of HSP90 in human MCF7 cells assessed as decrease in phosphorylation of MAPK after 48 hrs by Western blot analysis; assay type: cell-based
In short: (§3)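 Cells are treated 48 h and washed twice in ice-cold PBS. They are lysed on ice for 20 min and spun at 13,000 g, 4 °C. 20 μg protein is run on 8-12% SDS-PAGE and transferred to PVDF. Membranes are probed overnight at 4 °C with primary antibodies (Bcl-xL, cleaved caspase-3, mTOR/p-mTOR, MAPK/p-MAPK, Akt/p-Akt, HIF-1α, survivin; β-actin/GAPDH loading). HRP secondary and chemiluminescence detection follow.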

MCF7 [4] = test: Antiinvasive activity in human MCF7 cells assessed as number of invaded cells at 1 uM after 24 hrs by crystal violet dye-based transwell matrix penetration assay (reference value: 172.1 +/- 8.3); assay type: functional
MCF7 [5] = test: Cell cycle arrest in human MCF7 cells assessed as accumulation at G2 phase at 2 uM after 48 hrs by propidium iodide staining-based flow cytometry (reference value: 22.74%); assay type: functional; in short: as §1
[6] = target: T1, Heat shock protein HSP90 (Homo sapiens); test: Inhibition of HSP90 in human MCF7 cells assessed as decrease in phosphorylation of AKT after 48 hrs by Western blot analysis; assay type: cell-based; in short: as §3
[7] = target: T1, Heat shock protein HSP90 (Homo sapiens); test: Inhibition of monoclonal antibody binding to HSP90 (unknown origin) by immunoprecipitation-based Western blot analysis; assay type: protein assay
MCF7 [8] = test: Induction of apoptosis in human MCF7 cells assessed as increase in early apoptotic cells at 0.5 to 4 uM after 36 hrs by Annexin V-FITC/propidium iodide double staining-based flow cytometry relative to control; assay type: functional
In short: (§4)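 Cells (1×10^5/well) are cultured 24 h, then treated in triplicate for 36 h at 0.5, 1.0, 2.0 or 4.0 μM. Vehicle is 1‰ DMSO in complete medium. Cells are stained with FITC-Annexin V and PI for 15 min in the dark and analysed by flow cytometry. Mean±SD of three independent experiments.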

MCF7 [9] = test: Induction of apoptosis in human MCF7 cells assessed as increase in late apoptotic cells at 0.5 to 4 uM after 36 hrs by Annexin V-FITC/propidium iodide double staining-based flow cytometry relative to control; assay type: functional; in short: as §4
[10] = target: T1, Heat shock protein HSP90 (Homo sapiens); test: Induction of HSP90-mediated AKT degradation in human MCF7 cells assessed as increase in ubiquitinated AKT expression at 4 uM by coimmunoprecipitation-based Western blot assay; assay type: cell-based
MCF7 [11] = test: Antiproliferative activity against human MCF7 cells after 72 hrs by MTT assay; assay type: functional, cell-based; conditions: MCF7, 72 h; in short: as §2
MCF7 [12] = test: Antiinvasive activity in human MCF7 cells after 24 hrs by crystal violet dye-based transwell matrix penetration assay; assay type: functional, cell-based
In short: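 Matrigel-coated transwell invasion chambers, 1×10^4 cells seeded in the upper chamber, 37 °C for 24 h. Non-invaded cells are swabbed off. Invaded cells on the underside are fixed in 1% paraformaldehyde, stained with crystal violet and counted in ten random 200× fields per well. Result is the mean cells per field, from three independent experiments.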

[13] = target: T1, Heat shock protein HSP90 (Homo sapiens); test: Inhibition of HSP90 in human MCF7 cells assessed as down regulation of survivin expression after 48 hrs by Western blot analysis; assay type: cell-based; in short: as §3
MCF7 [14] = test: Antimigratory activity in human MCF7 cells at 250 to 1000 nM after 24 hrs by phase contrast inverted microscopy-based scratch wound healing assay; assay type: functional, cell-based
In short: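 Cells are grown to confluence in DMEM with 10% FBS and scratched with a sterile 200 μL pipette tip. Wounds are imaged by phase contrast on an inverted microscope (10× objective) at 0, 24 and 48 h. Eight images per treatment are analysed by drawing lines at the wound edges of migrating cells.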

NCI-H1299 [15] = test: Antiproliferative activity against human NCI-H1299 cells assessed as inhibition of cell growth at 10 uM after 72 hrs by MTT assay relative to control; assay type: functional; conditions: NCI-H1299, 72 h, read-out: GI; in short: as §2
MCF7 [16] = test: Induction of apoptosis in human MCF7 cells assessed as condensation of chromosome at 0.5 to 4 uM after 36 hrs by hoechst 33258 staining-based fluorescence microscopy; assay type: functional, cell-based
In short: (§5)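 Approximately 5×10^4 cells per well are exposed to 0, 0.5, 1.0, 2.0 or 4.0 μM for 36 h. Cells are PBS-washed and fixed in 4% paraformaldehyde for 30 min. They are stained with 20 μg/ml Hoechst 33258 for 15 min at room temperature in the dark, and nuclear morphology is examined by fluorescence microscopy.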

MCF7 [17] = test: Cell cycle arrest in human MCF7 cells assessed as accumulation at G1 phase at 2 uM after 48 hrs by propidium iodide staining-based flow cytometry (reference value: 60.61%); assay type: functional; in short: as §1
MCF7 [18] = test: Cell cycle arrest in human MCF7 cells assessed as accumulation at G2 phase at 0.5 uM after 48 hrs by propidium iodide staining-based flow cytometry (reference value: 22.74%); assay type: functional; in short: as §1
MCF7 [19] = test: Induction of apoptosis in human MCF7 cells assessed as cell rounding at 0.5 to 4 uM after 36 hrs by hoechst 33258 staining-based fluorescence microscopy; assay type: functional; in short: as §5
MCF7 [20] = test: Induction of apoptosis in human MCF7 cells assessed as peripherization of chromosome at 0.5 to 4 uM after 36 hrs by hoechst 33258 staining-based fluorescence microscopy; assay type: functional, cell-based; in short: as §5
MCF7 [21] = test: Induction of apoptosis in human MCF7 cells assessed as increase in early apoptotic cells after 36 hrs by Annexin V-FITC/propidium iodide double staining-based flow cytometry; assay type: functional, cell-based; in short: as §4
NCI-H1299 [22] = test: Antiproliferative activity against human NCI-H1299 cells assessed as inhibition of cell growth at 0.1 uM after 72 hrs by MTT assay relative to control; assay type: functional; conditions: NCI-H1299, 72 h, read-out: GI; in short: as §2
MCF7 [23] = test: Cell cycle arrest in human MCF7 cells assessed as accumulation at G1 phase at 4 uM after 48 hrs by propidium iodide staining-based flow cytometry (reference value: 60.61%); assay type: functional; in short: as §1
MCF7 [24] = test: Cell cycle arrest in human MCF7 cells assessed as accumulation at S phase at 1 uM after 48 hrs by propidium iodide staining-based flow cytometry (reference value: 16.64%); assay type: functional; in short: as §1
MCF7 [25] = test: Cell cycle arrest in human MCF7 cells assessed as accumulation at S phase at 0.5 uM after 48 hrs by propidium iodide staining-based flow cytometry (reference value: 16.64%); assay type: functional; in short: as §1
MCF7 [26] = test: Cell cycle arrest in human MCF7 cells assessed as accumulation at G2 phase at 4 uM after 48 hrs by propidium iodide staining-based flow cytometry (reference value: 22.74%); assay type: functional; in short: as §1

## COc1cc(OC)c(OC)cc1CC(=O)c1ccc2c(c1OC)C=CC(C)(C)O2
MCF7 [1]
  Activity: 57.49%
NCI-H1299 [2]
  inhibition of growth at 1 µM: 40.3%
[3]
  inhibition: Dose-dependent effect
MCF7 [4]
  Activity: 63.2
MCF7 [5]
  Activity: 34.16%
[6]
  inhibition: Dose-dependent effect
[7]
  inhibition: Dose-dependent effect
MCF7 [8]
  Activity: 13.6 - 71.8%
MCF7 [9]
  Activity: 13.6 - 71.8%
[10]
  Activity: Active
MCF7 [11]
  pIC50: 5.60
MCF7 [12]
  Activity: Dose-dependent effect
[13]
  inhibition: Dose-dependent effect
MCF7 [14]
  Activity: Active
NCI-H1299 [15]
  inhibition of growth at 10 µM: 72.1%
MCF7 [16]
  Activity: Active
MCF7 [17]
  Activity: 46.21%
MCF7 [18]
  Activity: 19.51%
MCF7 [19]
  Activity: Active
MCF7 [20]
  Activity: Active
MCF7 [21]
  Activity: Dose-dependent effect
NCI-H1299 [22]
  inhibition of growth at 0.1 µM: 15.3%
MCF7 [23]
  Activity: 40.72%
MCF7 [24]
  Activity: 23.2%
MCF7 [25]
  Activity: 22.99%
MCF7 [26]
  Activity: 29.7%
